We go through 28 molecules from ChEMBL document CHEMBL3352760, “Nanomolar-Potency Small Molecule Inhibitor of STAT5 Protein” (ACS Med Chem Lett, 2014).

Series [1] deals with T1, Signal transducer and activator of transcription 5B (Homo sapiens, UniProt P51692).
T1 sequence (P51692 whole entry): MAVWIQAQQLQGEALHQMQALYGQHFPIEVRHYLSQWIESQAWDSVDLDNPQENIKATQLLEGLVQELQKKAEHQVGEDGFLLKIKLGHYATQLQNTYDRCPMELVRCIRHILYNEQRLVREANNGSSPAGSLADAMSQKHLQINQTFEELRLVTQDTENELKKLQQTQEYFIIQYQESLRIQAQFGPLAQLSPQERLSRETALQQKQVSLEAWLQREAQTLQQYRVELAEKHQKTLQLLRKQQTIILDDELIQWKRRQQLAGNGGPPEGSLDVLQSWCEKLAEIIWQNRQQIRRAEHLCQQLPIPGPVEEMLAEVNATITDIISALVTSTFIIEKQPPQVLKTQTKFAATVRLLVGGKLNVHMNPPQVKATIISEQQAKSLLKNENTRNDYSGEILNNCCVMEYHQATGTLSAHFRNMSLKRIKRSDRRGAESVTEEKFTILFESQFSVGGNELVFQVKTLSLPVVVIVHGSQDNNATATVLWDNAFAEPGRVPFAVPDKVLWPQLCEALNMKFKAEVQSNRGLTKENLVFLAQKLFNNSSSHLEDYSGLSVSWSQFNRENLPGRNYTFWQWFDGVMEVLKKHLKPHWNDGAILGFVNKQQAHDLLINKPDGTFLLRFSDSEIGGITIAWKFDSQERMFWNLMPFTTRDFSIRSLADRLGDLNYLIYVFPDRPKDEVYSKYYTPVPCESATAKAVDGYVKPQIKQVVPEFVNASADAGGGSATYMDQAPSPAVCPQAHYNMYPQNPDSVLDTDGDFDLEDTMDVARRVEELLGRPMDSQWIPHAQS
Description: Inhibition of STAT5B SH2 domain (unknown origin)-5-FAM-GpYLVLDKW interaction compound treated for 15 mins by fluorescent polarization assay. An outline of the steps: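 Fluorescence polarization used STAT5B SH2 domain bound to the fluorescein-labelled phosphopeptide 5-FAM-GpYLVDKW, with inhibitor tested up to 100 μM. Polarization was read every 15 min over 1 h to confirm the probe stayed bound and to pick the time of maximal change. Ki values were derived from the data.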

For series [2], the system named is K562. Description: Cytotoxicity against human K562 cells assessed as reduction in cell viability after 72 hrs by CellTiter-Blue assay. Particulars: K562, 72 h. The class given is functional, cell-based. An outline of the steps:
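K562 (Bcr-Abl) and MV-4;11 (FLT3-ITD) leukemia cells were exposed to inhibitor over 0.78–50 μM for 72 h. Viability was read by CellTiter-Blue and IC50 taken from the dose series.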
On the technique in general: Alamar Blue is a resazurin reagent that responds to reducing activity.

For series [3], the system named is K562. Description: Inhibition of STAT5 phosphorylation at Y694 residue in human K562 cells assessed as decreases in MYC expression after 5 hrs by Western blotting. The series is classed as cell-based. Summed up:
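K562 cells were dosed for 5 h at the same concentrations used for pSTAT5 inhibition. MYC protein was followed by immunoblot.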

The test system of series [4] is K562. Description: Inhibition of STAT5 phosphorylation at Y694 residue in human K562 cells at 10 uM after 5 hrs by Western blotting. The series is classed as cell-based. Summed up: (§1)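 K562 cells were treated for 5 h across a dose range, then harvested. Immunoblots probed phospho-STAT5 (Y694), total STAT5 and cleaved PARP-1.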
(In general: A western blot detects proteins with antibodies after separation by electrophoresis.)

For series [5], the target named is Tyrosine-protein kinase ABL1 (Homo sapiens) (UniProt P00519). The series can be described thus: Inhibition of ABL (unknown origin).
Sequence of Tyrosine-protein kinase ABL1 (Homo sapiens) (P00519 whole entry): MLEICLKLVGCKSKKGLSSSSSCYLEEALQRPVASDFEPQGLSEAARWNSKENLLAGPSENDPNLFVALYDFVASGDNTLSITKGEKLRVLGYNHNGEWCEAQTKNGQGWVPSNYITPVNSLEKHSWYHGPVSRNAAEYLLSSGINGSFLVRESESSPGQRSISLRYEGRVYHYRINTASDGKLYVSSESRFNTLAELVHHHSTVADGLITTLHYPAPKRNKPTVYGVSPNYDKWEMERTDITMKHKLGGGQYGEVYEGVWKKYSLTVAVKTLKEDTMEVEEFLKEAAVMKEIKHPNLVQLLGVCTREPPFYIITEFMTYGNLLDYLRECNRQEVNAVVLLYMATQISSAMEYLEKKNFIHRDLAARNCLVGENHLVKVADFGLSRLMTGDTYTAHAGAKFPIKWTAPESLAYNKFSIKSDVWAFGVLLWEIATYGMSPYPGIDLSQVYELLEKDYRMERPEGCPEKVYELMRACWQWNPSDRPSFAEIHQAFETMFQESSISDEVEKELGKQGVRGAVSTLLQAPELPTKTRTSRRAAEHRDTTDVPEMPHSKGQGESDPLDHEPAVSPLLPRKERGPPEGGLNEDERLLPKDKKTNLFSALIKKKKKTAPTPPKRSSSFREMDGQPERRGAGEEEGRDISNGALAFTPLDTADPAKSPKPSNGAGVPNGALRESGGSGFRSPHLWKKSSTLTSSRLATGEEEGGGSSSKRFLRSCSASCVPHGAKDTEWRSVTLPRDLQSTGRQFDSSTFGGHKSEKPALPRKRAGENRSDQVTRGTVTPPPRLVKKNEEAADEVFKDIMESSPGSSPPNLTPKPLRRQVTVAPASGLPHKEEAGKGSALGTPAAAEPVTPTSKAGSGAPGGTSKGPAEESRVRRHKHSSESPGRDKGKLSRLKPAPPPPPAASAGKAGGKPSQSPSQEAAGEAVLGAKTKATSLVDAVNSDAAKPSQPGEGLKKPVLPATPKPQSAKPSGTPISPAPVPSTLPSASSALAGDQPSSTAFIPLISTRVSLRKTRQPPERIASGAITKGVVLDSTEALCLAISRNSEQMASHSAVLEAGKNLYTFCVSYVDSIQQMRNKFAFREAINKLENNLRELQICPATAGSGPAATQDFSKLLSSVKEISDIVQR
Series [6] has as its target Receptor-type tyrosine-protein kinase FLT3 (Homo sapiens) (UniProt P36888). The series can be described thus: Inhibition of FLT3 (unknown origin).
In a further series the target is JAK2/JAK1 (Homo sapiens) (UniProt P23458+O60674). Description: Inhibition of JAK1/2 (unknown origin). The class given is protein-complex assay.
Series [7] relates to K562. Description: Inhibition of STAT5 phosphorylation at Y694 residue in human K562 cells after 5 hrs by Western blotting. The class given is cell-based. An outline of the steps: as §1
Series [8] relates to MDA-MB-231. Description: Effect on total STAT3 level in human MDA-MB-231 cells at 15 uM after 5 hrs by Western blotting. The series is classed as functional, cell-based. Summed up:
(§2)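 MDA-MB-231 breast cancer cells carry high pSTAT3 and negligible pSTAT5. They were treated up to 20 μM and immunoblotted for pSTAT3, total STAT3 and total STAT5.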

Series [9] deals with Signal transducer and activator of transcription 3 (Homo sapiens) (UniProt P40763). Particulars: MDA-MB-231, 15 uM.
Sequence of Signal transducer and activator of transcription 3 (Homo sapiens) (P40763 whole entry): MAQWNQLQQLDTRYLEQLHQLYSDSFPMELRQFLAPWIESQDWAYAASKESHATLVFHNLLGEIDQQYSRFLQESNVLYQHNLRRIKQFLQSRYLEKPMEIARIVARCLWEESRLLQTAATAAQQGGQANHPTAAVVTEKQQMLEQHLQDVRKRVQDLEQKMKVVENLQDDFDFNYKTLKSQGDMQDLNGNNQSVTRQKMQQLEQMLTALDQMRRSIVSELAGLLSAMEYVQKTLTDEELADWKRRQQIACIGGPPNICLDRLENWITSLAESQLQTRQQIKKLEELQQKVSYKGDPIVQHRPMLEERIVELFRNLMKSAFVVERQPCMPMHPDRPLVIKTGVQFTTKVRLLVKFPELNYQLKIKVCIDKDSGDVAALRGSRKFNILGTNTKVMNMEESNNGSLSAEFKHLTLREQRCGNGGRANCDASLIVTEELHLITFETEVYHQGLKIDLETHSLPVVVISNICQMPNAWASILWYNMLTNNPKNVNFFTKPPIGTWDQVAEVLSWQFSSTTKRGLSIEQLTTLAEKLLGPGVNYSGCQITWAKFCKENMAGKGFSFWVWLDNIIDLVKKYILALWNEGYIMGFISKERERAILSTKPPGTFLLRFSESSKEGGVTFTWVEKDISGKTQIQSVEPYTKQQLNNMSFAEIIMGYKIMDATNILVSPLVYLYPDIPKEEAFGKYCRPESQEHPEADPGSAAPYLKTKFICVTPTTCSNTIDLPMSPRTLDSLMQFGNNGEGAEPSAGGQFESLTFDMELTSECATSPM
Series [10] has as its system K562. Description: Effect on total STAT5 level in human K562 cells at 15 uM after 5 hrs by Western blotting. The class given is functional, cell-based. Summed up: as §1
In series [11] the target is T1, Signal transducer and activator of transcription 5B. Description: Binding affinity to full-length His-tagged STAT5B (unknown origin) by surface plasmon resonance assay.
Series [12] is described as follows: Cytotoxicity against human CD34-positive umbilical cord cells assessed as reduction in cell viability at 10 uM after 72 hrs by CellTiter-Blue assay. The class given is cell-based. An outline of the steps:
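Healthy human CD34+ umbilical cord cells received a single 10 μM dose, with MV4;11 cells run alongside. Cell viability was then measured.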

Series [13] relates to MDA-MB-231. Description: Effect on total STAT5 level in human MDA-MB-231 cells at 15 uM after 5 hrs by Western blotting. The series is classed as functional, cell-based. Summed up: as §2
The next series has as its system MV4-11. Description: Cytotoxicity against human MV4-11 cells assessed as reduction in cell viability after 72 hrs by CellTiter-Blue assay. Particulars: MV4-11, 72 h.
The subject of series [14] is K562. The series can be described thus: Inhibition of STAT5 phosphorylation at Y694 residue in human K562 cells assessed as decreases in MCL-1 expression at 15 uM after 24 hrs by Western blotting. The series is classed as cell-based. Summed up:
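K562 cells were exposed to 15 μM for 24 h. Lysates were immunoblotted for cleaved PARP-1, cleaved caspase-3 and MCL-1.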

The source made the active and inactive calls. The rule behind the calls is not given here.

Sequence of Receptor-type tyrosine-protein kinase FLT3 (Homo sapiens) (P36888 whole entry): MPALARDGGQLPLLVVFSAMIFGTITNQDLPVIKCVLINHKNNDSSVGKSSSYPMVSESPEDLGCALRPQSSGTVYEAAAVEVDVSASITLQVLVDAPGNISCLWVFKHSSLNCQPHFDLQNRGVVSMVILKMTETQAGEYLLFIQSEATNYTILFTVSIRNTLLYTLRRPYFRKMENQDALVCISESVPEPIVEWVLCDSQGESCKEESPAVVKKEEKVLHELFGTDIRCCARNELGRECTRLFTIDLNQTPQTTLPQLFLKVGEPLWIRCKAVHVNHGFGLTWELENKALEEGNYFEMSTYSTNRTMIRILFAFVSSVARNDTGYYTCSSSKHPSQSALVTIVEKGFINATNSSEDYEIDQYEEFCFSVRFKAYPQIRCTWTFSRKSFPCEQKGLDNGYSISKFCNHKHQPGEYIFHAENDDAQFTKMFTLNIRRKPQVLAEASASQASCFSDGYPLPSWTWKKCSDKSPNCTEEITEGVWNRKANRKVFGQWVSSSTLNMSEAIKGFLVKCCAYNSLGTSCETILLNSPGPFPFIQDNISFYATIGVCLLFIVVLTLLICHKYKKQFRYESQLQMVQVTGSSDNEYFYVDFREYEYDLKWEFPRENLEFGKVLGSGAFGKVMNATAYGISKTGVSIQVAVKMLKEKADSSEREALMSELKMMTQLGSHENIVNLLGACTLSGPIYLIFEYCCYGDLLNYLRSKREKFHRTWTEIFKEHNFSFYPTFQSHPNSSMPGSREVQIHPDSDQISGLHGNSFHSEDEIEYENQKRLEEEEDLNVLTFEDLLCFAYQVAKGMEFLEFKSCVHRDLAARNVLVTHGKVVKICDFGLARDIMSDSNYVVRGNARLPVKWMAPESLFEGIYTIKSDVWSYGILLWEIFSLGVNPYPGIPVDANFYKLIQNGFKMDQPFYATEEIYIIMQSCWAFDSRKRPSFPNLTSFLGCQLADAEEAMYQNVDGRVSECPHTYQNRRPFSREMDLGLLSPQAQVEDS

Take `CN(CC(=O)N(Cc1ccccc1)c1ccc(C(=O)O)c(O)c1)S(=O)(=O)c1c(F)c(F)c(F)c(F)c1F`: in [1], the inhibition constant Ki (usually the equilibrium dissociation constant of an inhibitor or competing ligand from its target) is above 60 µM.

As for `Cc1cc(C)c(S(=O)(=O)N(C)CC(=O)N(CC2CCCO2)c2ccc(C(=O)O)c(O)c2)c(C)c1` (stereo unspecified), the inhibition constant Ki in [1] is above 60 µM.

In the case of `Cc1cc(C)c(S(=O)(=O)N(C)CC(=O)N(Cc2cccs2)c2ccc(C(=O)O)c(O)c2)c(C)c1`, the Ki in [1] is above 60 µM.

For the molecule `Cc1cc(C)c(S(=O)(=O)N(C)CC(=O)N(Cc2ccccc2)c2ccc(C(=O)O)c(O)c2)c(C)c1`, the inhibition constant (Ki) in [1] is above 60 µM.

Consider `Cc1cc(C)c(S(=O)(=O)N(C)CC(=O)N(Cc2ccc3ccccc3c2)c2ccc(C(=O)O)c(O)c2)c(C)c1`, for which the inhibition constant Ki in series [1] was 6.62 µM. Also, in the series with K562 [2], the IC50 – broadly, the concentration that gives 50% inhibition – is 3 µM.

In series [1], `Cc1cc(C)c(S(=O)(=O)N(C)CC(=O)N(CC23CCC(CC2)C3)c2ccc(C(=O)O)c(O)c2)c(C)c1` yielded an inhibition constant (Ki) above 60 µM.

`CN(CC(=O)N(Cc1cccs1)c1ccc(C(=O)O)c(O)c1)S(=O)(=O)c1c(F)c(F)c(F)c(F)c1F` came in with an inhibition constant Ki in series [1] above 60 µM.

In the case of `CN(CC(=O)N(CC1CC1)c1ccc(C(=O)O)c(O)c1)S(=O)(=O)c1c(F)c(F)c(F)c(F)c1F`, the inhibition constant (Ki) in [1] was above 60 µM.

Molecule `Cc1cc(C)c(S(=O)(=O)N(C)CC(=O)N(Cc2cc(C(C)(C)C)cc(C(C)(C)C)c2)c2ccc(C(=O)O)c(O)c2)c(C)c1` yielded a Ki in series [1] of 4.77 µM. Besides, the IC50 in the series on K562 [2] came to 3 µM.

The molecule `CN(CC(=O)N(Cc1ccc2ccccc2c1)c1ccc(C(=O)O)c(O)c1)S(=O)(=O)c1c(F)c(F)c(F)c(F)c1F` displayed an inhibition constant Ki in series [1] of 12.4 µM. Also, the IC50 in the series on K562 [2] came to 3 µM.

Take `CN(CC(=O)N(Cc1nccn1C)c1ccc(C(=O)O)c(O)c1)S(=O)(=O)c1c(F)c(F)c(F)c(F)c1F`: in [1], the inhibition constant (Ki) is above 60 µM.

In the case of `Cc1cc(C)c(S(=O)(=O)N(C)CC(=O)N(Cc2ccc(C(C)(C)C)cc2)c2ccc(C(=O)O)c(O)c2)c(C)c1`, in series [1], the Ki was above 60 µM.

In the case of `CN(CC(=O)N(Cc1ccc(C(C)(C)C)cc1)c1ccc(C(=O)O)c(O)c1)S(=O)(=O)c1c(F)c(F)c(F)c(F)c1F`, in [1], the Ki was above 60 µM.

Take `Cc1cc(C)c(S(=O)(=O)N(CC(=O)N(Cc2cc(C(C)(C)C)cc(C(C)(C)C)c2)c2ccc(C(=O)O)c(O)c2)Cc2ccc(Cl)cc2)c(C)c1`: in the series on K562 [2], the IC50 came out at 3 µM.

On to `Cc1cc(C)c(S(=O)(=O)N(C)CC(=O)N(CC2CC2)c2ccc(C(=O)O)c(O)c2)c(C)c1`, for which the inhibition constant (Ki) in series [1] is above 60 µM.

For `CN(CC(=O)N(Cc1ccc(F)cc1)c1ccc(C(=O)O)c(O)c1)S(=O)(=O)c1c(F)c(F)c(F)c(F)c1F`, the Ki in series [1] was above 60 µM.

Take `Cc1cc(C)c(S(=O)(=O)N(C)CC(=O)N(Cc2ccc(F)cc2)c2ccc(C(=O)O)c(O)c2)c(C)c1`: in series [1], the Ki was above 60 µM.

`Cc1cc(C)c(S(=O)(=O)N(C)CC(=O)N(Cc2nccn2C)c2ccc(C(=O)O)c(O)c2)c(C)c1` yielded a Ki in series [1] above 60 µM.

`O=C(O)c1ccc(N(Cc2ccc3ccccc3c2)C(=O)CN(Cc2ccc(Cl)cc2)S(=O)(=O)c2c(F)c(F)c(F)c(F)c2F)cc1O`: the IC50 in the series on K562 [2] came out at 3 µM.

In turn, `Cc1ccc(CN(C(=O)CN(C)S(=O)(=O)c2c(F)c(F)c(F)c(F)c2F)c2ccc(C(=O)O)c(O)c2)cc1` displayed an inhibition constant Ki in series [1] above 60 µM.

Take `CN(CC(=O)N(Cc1cc(C(C)(C)C)cc(C(C)(C)C)c1)c1ccc(C(=O)O)c(O)c1)S(=O)(=O)c1c(F)c(F)c(F)c(F)c1F`: the inhibitory constant (Ki) in [1] came out at 11.5 µM. Moreover, the IC50 in the series on K562 [2] came to 3 µM.

Consider `CC(C)(C)c1cc(CN(C(=O)CN(Cc2ccc(Cl)cc2)S(=O)(=O)c2c(F)c(F)c(F)c(F)c2F)c2ccc(C(=O)O)c(O)c2)cc(C(C)(C)C)c1`, for which the inhibition result with K562 [3] and in the series with K562 [7] was “Dose-dependent effect” in each case. In addition, the inhibition result in the series with K562 [4] and with K562 [14] was “Active” in each case. Moreover, the inhibition entry (in series [5]; in series [6]; at JAK2/JAK1 (Homo sapiens); in series [9]) was “inactive” throughout. Also, the outcome with MDA-MB-231 [8], in the series with K562 [10] and in the series on MDA-MB-231 [13] was inactive. Moreover, in series [11], binding was characterised by a dissociation constant (Kd) of 0.042 µM. In addition, the Activity result in series [12] was “Non-toxic”. Besides, the values for the half-inhibitory concentration (IC50) in the series with MV4-11 and in the series on K562 [2] were 3.5 µM and 3 µM, respectively.

For the molecule `Cc1cc(C)c(S(=O)(=O)N(C)CC(=O)N(Cc2c(F)c(F)c(F)c(F)c2F)c2ccc(C(=O)O)c(O)c2)c(C)c1`, in series [1], the inhibition constant Ki is above 60 µM.

The molecule `CN(CC(=O)N(Cc1c(F)c(F)c(F)c(F)c1F)c1ccc(C(=O)O)c(O)c1)S(=O)(=O)c1c(F)c(F)c(F)c(F)c1F` gave a Ki in series [1] above 60 µM.

As for `Cc1cc(C)c(S(=O)(=O)N(CC(=O)N(Cc2ccc3ccccc3c2)c2ccc(C(=O)O)c(O)c2)Cc2ccc(Cl)cc2)c(C)c1`, in the series on K562 [2], the IC50 turned out to be 3 µM.

For `CN(CC(=O)N(CC12CCC(CC1)C2)c1ccc(C(=O)O)c(O)c1)S(=O)(=O)c1c(F)c(F)c(F)c(F)c1F`, in series [1], the Ki is above 60 µM.

Turning to `Cc1ccc(CN(C(=O)CN(C)S(=O)(=O)c2c(C)cc(C)cc2C)c2ccc(C(=O)O)c(O)c2)cc1`, in series [1], the Ki was above 60 µM.

For the molecule `CN(CC(=O)N(CC1CCCO1)c1ccc(C(=O)O)c(O)c1)S(=O)(=O)c1c(F)c(F)c(F)c(F)c1F` (stereo unspecified), the Ki in series [1] was above 60 µM.
